High-throughput results from PubChem BioAssay.
RGS4 inh: human RGS4 inhibition. AID 463165. B-score at 10 µM. P49798. 310,000 tested, 0.45% active. HEK293 M3R/RGS4 inducible, Fluo-4 calcium flux; hits give high values; triggered by carbachol at its EC20;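 active = B-score, a plate-corrected calcium signal, over three deviations above library mean, with baseline fluorescence within five deviations of library mean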;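 also: RGS4 expression induced by doxycycline in cells with stable M3 receptor; B-score is computed from the integrated fluorescence ratio over baseline after carbachol; higher B-score means a larger calcium signal and so more RGS4 inhibition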
Target sequence (P49798 whole entry, looked up): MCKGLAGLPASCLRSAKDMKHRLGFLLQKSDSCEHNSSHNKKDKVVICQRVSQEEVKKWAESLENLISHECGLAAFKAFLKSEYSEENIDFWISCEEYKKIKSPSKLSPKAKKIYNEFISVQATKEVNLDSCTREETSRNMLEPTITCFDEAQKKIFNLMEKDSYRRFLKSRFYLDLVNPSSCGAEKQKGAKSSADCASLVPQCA
MrgX1 antagonist: human MrgX1 receptor antagonism, primary screen | Q96LB2 | B-score at 10 µM | MRGX1-HEK293 calcium flux, Fluo-4, BAM8-22 antagonism; hits give low values | 310,000 tested, 1.3% active;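 active = calcium-response B-score plate-corrected more than 3 library SD below zero, starting fluorescence within 5 deviations, no agonist response on first addition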;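 also: peak minus trough fluorescence over baseline after final BAM8-22 challenge near maximal dose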
Target sequence (Q96LB2 whole entry, looked up): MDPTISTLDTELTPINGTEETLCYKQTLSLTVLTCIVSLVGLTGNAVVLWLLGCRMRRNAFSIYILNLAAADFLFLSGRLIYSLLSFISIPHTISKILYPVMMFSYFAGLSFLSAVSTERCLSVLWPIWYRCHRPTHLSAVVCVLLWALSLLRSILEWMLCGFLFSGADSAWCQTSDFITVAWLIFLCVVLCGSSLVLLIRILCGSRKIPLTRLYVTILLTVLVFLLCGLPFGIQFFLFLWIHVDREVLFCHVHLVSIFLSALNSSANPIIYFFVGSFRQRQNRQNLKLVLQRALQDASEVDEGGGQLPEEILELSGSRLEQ
MrgX1 PAM: allosterically activates human MrgX1 receptor signaling; AID 588675; B-score at 10 µM; Q96LB2; MrgX1-HEK293, Fluo-4 calcium flux, FDSS; hits give high values; 310,000 tested, 0.63% active;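 active = plate-corrected calcium response at least 3 library SD above typical, normal starting fluorescence, not activating the receptor alone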;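 also: compound read alongside a low EC10 to EC30 dose of BAM8-22 agonist; peak minus trough fluorescence over baseline measured at the second addition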
RGS4 pot: potentiators or activators of RGS4. HEK293 M3R/inducible RGS4, carbachol calcium flux Fluo4; hits give low values. B-score at 10 µM. 310,000 tested, 0.92% active. AID 463111;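 active = B-score of the integrated calcium signal more than 4 SD below the library mean, with starting fluorescence not abnormally high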;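 also: negative B-score means reduced calcium response which marks RGS4 activation or potentiation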
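test system = M3R-expressing HEK293 line, RGS4 induced by doxycycline | probe or stimulus = carbachol at ECmax as muscarinic agonist stimulus | timing = dye loading 30 min 37 °C, buffer rest 30 min RT | signal = calcium dye Fluo4 fluorescence | evaluation = B score from integrated fluorescence ratio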
MrgX1 ag: human MrgX1 receptor agonism, primary screen; B-score at 10 µM; AID 588627; MrgX1-HEK293 cells, Fluo-4 calcium fluorescence, agonist mode; hits give high values; Q96LB2; 310,000 tested, 0.44% active;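 active = calcium response B-score plate-corrected fluorescence ratio at least 3 library SD, with starting fluorescence B-score inside 5 SD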
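System – MrgX1-expressing HEK293 cells · Incubation – cells plated overnight, dye loaded 0.5 h 37 °C, 0.5 h room temperature · Technique – kinetic Fluo-4 NW fluorescence of intracellular calcium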
RGS4 block valid: RGS4 inhibitor validation; calcium response, % at 10 µM; AID 492999; shares compounds with RGS4 inh; HEK293 M3R/RGS4, carbachol calcium Fluo-4 fluorescence; carbachol added at its EC20; 0 = buffer wells, 100 = carbachol control; 1,700 tested, 65% active;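 active = duplicate-averaged calcium response above the buffer-only control mean plus 5 SD of those controls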;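 also: integrated fluorescence ratio F max minus min over baseline F0; higher response in RGS4-induced cells means RGS4 inhibition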
M3R Ca ctr: counter-screen for RGS4 inhibitors: effect in non-induced cells | shares compounds with RGS4 inh | HEK293 M3R non-induced, carbachol calcium Fluo-4; submaximal (EC20) carbachol stimulus; buffer wells 0%, carbachol control wells 100% | activity (percent), % at 10 µM | 1,900 tested, 20% active | AID 493000; call rule not given here;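 also: RGS4 induction absent so cells express M3R without RGS4; higher means more calcium signal and flags a non-specific hit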
M3R basal Ca ctr: signal in non-induced cells without carbachol, RGS4 inhibitor counter-screen; shares compounds with RGS4 inh; AID 493001; 1,900 tested, 22% active; HEK293 M3R/RGS4 non-induced, Fluo-4 calcium, no carbachol; normalised: buffer wells 0%, carbachol wells 100%; calcium response (agonist-mode artifact), % at 10 µM;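 active = duplicate-averaged calcium rise in uninduced cells above buffer wells' mean plus 5 SD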
Numbers without * were called inactive; i = inactive; · = no result shown. Compounds with a hit are over-represented: about 3.5% of the library has one in this group of screens.

SMILES | RGS4 inh | MrgX1 antagonist | MrgX1 PAM | RGS4 pot | MrgX1 ag | RGS4 block valid | M3R Ca ctr | M3R basal Ca ctr
O=C(CCc1ccccc1)NCC1(c2ccccc2)CCCC1 | i | i | i | i | i | · | · | ·
Cc1oc2nc(SCC(=O)N3CCCCC3)nc(N)c2c1C | i | i | i | i | i | · | · | ·
NC(=O)C1CCN(C2=C(NS(=O)(=O)c3ccccc3)C(=O)c3ccccc3C2=O)CC1 | i | i | i | i | i | · | · | ·
Cc1cc(C)n2nc(N)c(N=Nc3ccc(Cl)cc3)c2n1 | i | i | i | i | i | · | · | ·
Cc1[nH]n(-c2ncc(-c3ccc(Cl)cc3)s2)c(=O)c1C(c1ccc(Cl)cc1)C(C#N)C#N (stereo not drawn) | 18* | i | i | i | i | 30%* | i | 48%*
CN1\C(=C/C=C/C=C/C=[N+](C)C)C(C)(C)c2ccccc21 | i | · | · | i | · | · | · | ·
CC1=[N+](C)N(c2ccccc2)C(=O)C1N=Cc1ccccc1Cl (stereo not drawn) | i | i | i | i | i | · | · | ·
COc1cccc(C(=O)N(C)c2nnc(-c3ccncc3)s2)c1 | i | i | i | i | i | · | · | ·
CC(=O)N1CCc2cc(S(=O)(=O)NC(C(=O)NC(C)c3ccccc3)C(C)C)ccc21 (stereo not drawn) | i | i | i | i | i | i | i | i
CCOC(=O)C1CCN(C(=O)CCCOc2ccccc2)CC1 | i | i | i | i | i | · | · | ·
COc1ccc(CCNc2ccc([N+](=O)[O-])cn2)cc1 | i | i | i | i | i | · | · | ·
COc1ccc(OC)c(C2C(C#N)=C(N)Oc3c2c(C)nn3-c2ccc(C)cc2)c1 (stereo not drawn) | i | i | i | i | i | · | · | ·
COc1cc(OC)cc(C(=O)OCC(=O)NCCCc2ccccc2)c1 | i | i | i | i | i | · | · | ·
CC(=O)N1CCC(=NNc2ccnc3cc(Cl)ccc23)CC1 | 6.9* | i | i | i | i | 28%* | i | i
CCCN1CCN(CCCNC(=O)c2cc3c(=O)oc4ccc(C)cc4c3s2)CC1 | i | i | i | i | i | · | · | ·
S=c1[nH]nc(-c2ccncc2)n1/N=C/c1cn(-c2ccccc2)nc1-c1ccc(Cl)cc1 | i | i | i | i | i | i | i | i
CC1(c2nnc(-c3ccc(F)cc3)o2)CC(c2c(Cl)cccc2Cl)=NO1 (stereo not drawn) | i | i | i | i | i | · | · | ·
COC(=O)c1ccc(-n2ccnc2)cc1 | i | i | i | i | i | · | · | ·
COc1ccc(-c2cc(C(F)(F)F)n3nc(C(=O)NCc4ccco4)cc3n2)cc1OC | 8.2* | i | i | i | i | 10%* | i | 10%*
COC(=O)c1c(NC(=O)Cc2ccccc2)sc(C)c1C | i | i | i | i | i | · | · | ·
CCOC(=O)CSC1=NC(=O)/C(=C\c2ccc(OC(C)=O)cc2)S1 | 18* | i | i | i | i | 38%* | i | 9.0%*
COc1ccc(OC)c(C(C)NC(=O)c2ccc(Br)cc2)c1 (stereo not drawn) | i | i | i | i | i | · | · | ·
COc1cc(C=C2C(=O)c3ccccc3C2=O)ccc1O | i | i | i | i | i | · | · | ·
O=C(/C=C/c1cccc(F)c1)Nc1ccc(S(=O)(=O)Nc2ncccn2)cc1 | 5.1* | i | i | i | i | 7.0%* | i | i
O=C(CN1C(=O)/C(=C\c2ccccc2Cl)Oc2ccccc21)NCc1cccnc1 | i | i | i | i | i | · | · | ·
SMILES | RGS4 inh | MrgX1 antagonist | MrgX1 PAM | RGS4 pot | MrgX1 ag | RGS4 block valid | M3R Ca ctr | M3R basal Ca ctr
CCn1c2ccccc2c2cc(NC(=O)CSc3nnc(-c4ccccc4OC)n3N)ccc21 | i | i | i | i | i | · | i | i
Cc1cc(C)cc(NC2=NCC(=O)N2Cc2ccccc2)c1 | 5.3* | i | i | i | i | i | i | i
Cc1ccc(NC(=O)/C(=C/c2cccs2)NC(=O)c2ccco2)cc1 | i | i | i | i | i | · | · | ·
COc1ccc(CNC(=O)CCNS(=O)(=O)c2ccc(C)cc2)cc1 | i | i | i | i | i | i | i | i
CCC(C)Nc1nc2c(c(=O)[nH]c(=O)n2C)n1CCOc1ccccc1 (stereo not drawn) | i | i | i | i | i | · | · | ·
Cc1ccc(NC(=O)CNCCCN2CCOCC2)cc1S(=O)(=O)N1CCCCC1 | i | i | i | i | i | · | · | ·
CCOC(=O)COc1ccccc1/C=C\[N+](=O)[O-] | 19* | i | i | i | i | 70%* | i | 11%*
COc1cccc(N/C=C/C(=O)c2ccc(OC)c(OC)c2)c1 | i | i | i | i | i | · | · | ·
Cc1cc(S(=O)(=O)Nc2ccc3cn[nH]c3c2)c(C)cc1Cl | 15* | i | i | i | i | 30%* | i | i
Oc1ccc(C[C@@H]2CNCCN2CCC23CC4CC(CC(C4)C2)C3)cc1 | i | i | i | i | i | · | i | 16%*
Oc1ccc(-c2n[nH]c(C(F)(F)F)c2-c2ccccc2)c(O)c1 | 25* | i | i | i | i | 48%* | 46%* | i
CCOC(=O)[C@@H]1[C@H]2COc3ccc(Br)cc3[C@@H]2N2C(=O)N(c3ccccc3)C(=O)[C@@]12C | i | i | i | i | i | · | · | ·
Cc1ccc(C(C[N+](=O)[O-])c2c(C)[nH]n(-c3ccccc3)c2=O)cc1 (stereo not drawn) | 6.7* | i | i | i | 36* | 7.0%* | 32%* | 17%*
COc1ccc(Cl)cc1NC(=O)C(C)OC(=O)c1ccc(NS(=O)(=O)c2ccc3[nH]c(=O)[nH]c3c2)cc1 (stereo not drawn) | 11* | i | i | i | i | 46%* | i | i
O=C(c1ccc2c(=O)n(-c3ccccc3)c(=O)[nH]c2c1)N1CCCCC1 | i | i | i | i | i | · | · | ·
Cc1cc(C)c(S(=O)(=O)N(C2=NCCS2)S(=O)(=O)c2c(C)cc(C)cc2C)c(C)c1 | i | i | i | i | i | · | · | ·
